Assay results: ChEMBL document CHEMBL4024799, “Synthesis and Biological Characterization of Aryl Uracil Inhibitors of Hepatitis C Virus NS5B Polymerase: Discovery of ABT-072, a trans-Stilbene Analog with Good Oral Bioavailability” (J Med Chem, 2018)
Activity calls are given as the source filed them. The rule behind the calls is not given here.

Key:
Hepatitis C virus = test: Antiviral activity against HCV genotype 1b Con1 infected in human HuH7 cells harboring HCV subgenomic bicistronic replicon after 3 days in presence of 40% human plasma by luciferase reporter gene assay; type: functional, cell-based, Hepacivirus hominis; conditions: genotype 1b Con1, Huh-7, 72 h
In short: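 Subgenomic genotype 1a (H77) or 1b (Con1) replicons carrying firefly luciferase, transfected into Huh-7 cells. Replication inhibition was read as luciferase level in cell lysate on a luminometer and reported as EC50. Runs were done without human plasma or with 40% human plasma added, to assess inhibitor–protein binding.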

[1] = Plasma clearance in Sprague-Dawley rat at 5 mg/kg, iv; type: ADME, organism-based
In short: (§1)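 Sprague-Dawley rats, n = 3 per experiment; solution in DMSO:PEG400 (1:9, v/v) given IV or oral; 5 mg/kg for both routes, and 30 mg/kg oral; plasma t1/2, Vss, clearance, Cmax, AUC and F% determined.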

[2] = Cmax in Sprague-Dawley rat at 5 mg/kg, po; type: ADME, organism-based; design: dose 5 mg/kg, route oral; conditions: in vivo; in short: as §1
[3] = AUC in Sprague-Dawley rat at 5 mg/kg, po; type: ADME, organism-based; conditions: in vivo; in short: as §1
[4] = Oral bioavailability in Sprague-Dawley rat at 5 mg/kg; type: ADME, organism-based; conditions: in vivo; in short: as §1
Rattus norvegicus = test: AUC in Sprague-Dawley rat at 30 mg/kg, po; type: ADME, organism-based; conditions: in vivo; in short: as §1
[5] = Drug level in dog liver at 2.5 mg/kg, po after 24 hrs; type: ADME, organism-based, Canis lupus familiaris; conditions: read-out: Drug uptake
In short: (§2)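 Dogs given oral doses; liver tissue and plasma drug levels measured at 12 and 24 h; liver:plasma ratio calculated.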

[6] = Cmax in dog at 2.5 mg/kg, po; type: ADME, organism-based, Canis lupus familiaris; design: dose 2.5 mg/kg, route oral; conditions: in vivo
Canis familiaris [7] = test: AUC in dog at 2.5 mg/kg, iv; type: ADME, organism-based, Canis lupus familiaris; conditions: in vivo
[8] = Terminal half life in human at 80 mg administered as single dose; type: ADME; conditions: in vivo, read-out: beta t1/2 (converted)
In short: (§3)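 Single oral doses of 80, 160 or 320 mg in healthy subjects; plasma concentration-time profiles reported as mean (+SD); Cmax and terminal phase half-life derived.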

[9] = Half life in dog at 30 mg/kg, po; type: ADME, organism-based, Canis lupus familiaris; conditions: in vivo
Canis familiaris [10] = test: AUC in dog at 30 mg/kg, po; type: ADME, organism-based, Canis lupus familiaris; conditions: in vivo
Plasma [11] = test: Drug level in po dosed dog plasma up to 24 hrs; type: ADME, organism-based, Canis lupus familiaris; conditions: in vivo; in short: as §2
Plasma [12] = test: Drug uptake in human plasma administered as single dose; type: ADME, cell-free
[13] = system: Hepatitis C virus (isolate H77); test: Inhibition of HCV genotype 1a H77 NS5B RNA dependent RNA polymerase M414T mutant assessed as reduction in [3H]UTP incorporation in to RNA preincubated for 15 mins followed by [3H]UTP addition measured after 3 hrs by microbeta scintillation counting method
In short: (§4)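 Standard NS5B polymerase inhibition assay using genotype 1a (H77) or 1b (BK) enzyme. RNA product formation was measured as ³H-UTP incorporated into RNA, read by scintillation counting. IC50 was calculated with a standard IC50 equation.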

[14] = system: Hepatitis C virus (isolate BK); test: Inhibition of HCV genotype 1b BK NS5B RNA dependent RNA polymerase Y448H mutant assessed as reduction in [3H]UTP incorporation in to RNA preincubated for 15 mins followed by [3H]UTP addition measured after 3 hrs by microbeta scintillation counting method; in short: as §4
[15] = Tmax in human at 80 mg administered as single dose; type: ADME; conditions: in vivo
[16] = AUC (infinity) in human at 80 mg administered as single dose; type: ADME; design: dose 80 mg, time infinity; conditions: in vivo; in short: as §3
[17] = Cmax in human at 320 mg administered as single dose; type: ADME; design: dose 320 mg; conditions: in vivo; in short: as §3
[18] = AUC (infinity) in human at 320 mg administered as single dose; type: ADME; design: dose 320 mg, time infinity; conditions: in vivo; in short: as §3
[19] = Tmax in human infected with HCV genotype 1 at 160 mg administered once daily for 2 days; type: ADME; conditions: in vivo
[20] = AUC (0 to 24 hrs) in human infected with HCV genotype 1 at 160 mg administered once daily for 2 days; type: ADME; design: time < 24 hr, dose 160 mg; conditions: in vivo
In short: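 HCV GT1-infected patients (N=4) given 160 mg once daily for 2 days; plasma Cmax, AUC and t1/2 determined.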

SMILES: COc1c(/C=C/c2ccc(NS(C)(=O)=O)cc2)cc(-n2ccc(=O)[nH]c2=O)cc1C(C)(C)C [ABT-072]
- EC50 (Hepatitis C virus): 2.4 nM
- clearance [1]: 15 mL/min/kg
- Cmax [2]: 280 ng/mL
- AUC [3]: 2520 ng·h/mL
- bioavailability [4]: 44%
- AUC (Rattus norvegicus): 21.6 µg·h/mL
- concentration at 24 h [5]: > 1000 ng/g
- Cmax [6]: 880 ng/mL
- AUC (Canis familiaris [7]): 16.8 µg·h/mL
- half-life [8]: 490 min
- half-life [9]: 576 min
- AUC (Canis familiaris [10]): 124 µg·h/mL
- Drug uptake (Plasma [11]): Dose-dependent effect
- Drug uptake (Plasma [12]): Dose-dependent effect
- inhibition [13]: inactive
- inhibition [14]: inactive
- Tmax [15]: 5.1 h
- AUC(0-inf) [16]: 2440 ng·h/mL
- Cmax [17]: 486 ng/mL
- AUC(0-inf) [18]: 7200 ng·h/mL
- Tmax [19]: 3.6 h
- AUC at 24 h [20]: 4180 ng·h/mL
